Screening data: PubChem BioAssay, several laboratories
Hits are enriched below; roughly 2.8% of the tested compounds scored in any of these assays.
m5-HT2A agonist = activates the mouse 5-HT2A serotonin receptor | P35363 | CHO-K1 mHTR2A beta-arrestin complementation, luminescence; percent of 30 µM serotonin response | activation, % at 7.6 µM | hit rate 0.66% among 360,000;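 active = activation above a run cutoff, the mean activation of all tested compounds plus 3 SD, cut at about 14% in these data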
EBI2 antag = antagonists of human EBI2 receptor; P32249; EBI2 beta-arrestin recruitment, luminescence, 7a,25-OHC stimulated; inhibition, % at 5 µM; hit rate 0.81% among 360,000; in the data active = inhibition above about 38%;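 note: enzyme fragment complementation signal reports receptor beta-arrestin coupling in cells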
Target sequence (P32249 whole entry, looked up, the tested form may be a part): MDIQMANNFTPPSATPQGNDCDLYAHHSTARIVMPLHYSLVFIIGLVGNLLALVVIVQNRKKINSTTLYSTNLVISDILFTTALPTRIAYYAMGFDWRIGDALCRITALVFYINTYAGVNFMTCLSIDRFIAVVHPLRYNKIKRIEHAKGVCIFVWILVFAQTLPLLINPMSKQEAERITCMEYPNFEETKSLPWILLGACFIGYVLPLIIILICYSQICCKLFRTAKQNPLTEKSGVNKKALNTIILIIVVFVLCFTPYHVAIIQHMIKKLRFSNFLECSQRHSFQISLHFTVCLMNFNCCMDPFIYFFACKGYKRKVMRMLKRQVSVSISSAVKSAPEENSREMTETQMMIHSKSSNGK
MC4R ag barr = agonists of human melanocortin 4 receptor (MC4R) beta-arrestin. activation, % at 8.9 µM. U2OS MC4R beta-arrestin complementation, luminescence; percent of melanotan II response, DMSO zero. P32245. AID 540308. hit rate 0.98% among 360,000;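 active = activation above a per-plate cutoff, the mean activation of sample wells on that plate plus 3 SD, cut at about 8% in these data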
MC4R antagonist = human MC4R antagonism in cAMP assay. MC4R-expressing cells, MTII-stimulated cAMP, LANCE TR-FRET. inhibition, % at 6.5 µM. hit rate 0.48% among 360,000. AID 540295;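 active = inhibition above its plate's cutoff, the mean of tested wells on that plate plus 3 SD, cut at about 29% in these data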
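Assay system: U2OS cells stably expressing human melanocortin 4 receptor (MC4R) / Dosing: 6.5 µM / Timing: compound 30 min, challenge 1 h, detection 1 h / Measured by: Eu-cAMP/anti-cAMP TR-FRET, emission 671 nm / Replicates: singlicate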
cAMP nonselect = counter-screen for MC4R antagonists: nonselective cAMP signaling inhibitors; AID 602193; parental U2OS, forskolin cAMP, LANCE TR-FRET; hit rate 26% among 1,600; shares compounds with MC4R antagonist; inhibition, % at 6.5 µM;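 active = mean inhibition over triplicates above the low-control well mean plus 3 SD, set per campaign, cut at about 13% in these data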;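 note: signal is single emission at 671 nm which falls as cellular cAMP rises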
MC4R antag conf = human MC4R cAMP antagonism confirmation; shares compounds with MC4R antagonist; MC4R-expressing cells, MTII-stimulated cAMP, TR-FRET; inhibition, % at 6.5 µM; hit rate 27% among 1,600; AID 602195; in the data active = inhibition above about 29%
Of the large screens only hits and unclear results are named; the others gave an inactive call (follow-up assays come after a bar, where shown).

Cc1cc(C)n(-c2nnc(NC34CC5CC(CC(C5)C3)C4)nn2)n1	MC4R antagonist 29 | cAMP nonselect inactive | MC4R antag conf inactive
O=C(c1cccs1)N(Cc1nc2sc3c(c2c(=O)[nH]1)CCCC3)C1CCCC1	MC4R antagonist 30 | cAMP nonselect inactive | MC4R antag conf inactive
C/C(=N\NC(=O)c1nnn(-c2nonc2N)c1CSc1ccc(C)cc1)c1cccnc1	none
CC(C)NC(=O)C1(C)CCN1C(=O)c1cccc(Cl)c1 (stereo not given)	none
Cc1ccc(C)c(NC(=O)CCC(=O)N/N=C/c2ccc3c(c2)OCO3)c1	MC4R antagonist 31 | cAMP nonselect inactive | MC4R antag conf inactive
CCN1C(=O)[C@H]2[C@@H](c3ccc(-c4ccccc4)cc3)N[C@@](CC(C)C)(C(=O)OC)[C@H]2C1=O	none
CCCCCC(O)(c1ccc(OCC)cc1)C(CN1CCOCC1)c1ccccc1 (stereo not given)	none
CSCc1ccc(C(=O)Nc2ccc(C(N)=O)cc2)cc1	MC4R antagonist 31.4 | cAMP nonselect inactive | MC4R antag conf inactive
COc1cc(OC)cc(C(=O)Nc2nc3ccc(S(C)(=O)=O)cc3s2)c1	MC4R antagonist 34 | cAMP nonselect inactive | MC4R antag conf inactive
O=C(C#Cc1ccccc1)c1ccccc1	MC4R antagonist 51 | cAMP nonselect 29 | MC4R antag conf 36
COc1ccc(CCNC(=O)C2(C)CCC(=O)N2Cc2ccc3c(c2)OCO3)cc1OC (stereo not given)	none
O=C(CSc1c2c(nc3ccc(Cl)cc13)CCCC2)N1CCN(C(=O)c2ccco2)CC1	MC4R antagonist 41 | cAMP nonselect inactive | MC4R antag conf inactive
CSc1nc(-c2cccs2)c(C#N)c(=O)[nH]1	MC4R antagonist 45 | cAMP nonselect 43 | MC4R antag conf 85
FC(F)(F)c1cccc(OCCN2CCN(Cc3ccccc3)CC2)c1	none
COc1cc(NC(=O)c2cc3cccc(OC)c3o2)cc(C(=O)Nc2cccc(C(F)(F)F)c2)c1	MC4R antagonist 33 | cAMP nonselect inactive | MC4R antag conf inactive
CCN(CC)c1ccc2c(c1)oc(=O)c1c(Cl)cc(=O)oc12	EBI2 antag 62, MC4R antagonist 30 | cAMP nonselect inactive | MC4R antag conf inactive
CCOc1ccc(NC(=O)CCN2CCN(S(=O)(=O)c3ccc(F)cc3)CC2)cc1	none
NS(=O)(=O)c1ccc(O)c(NC(=O)c2ccc([N+](=O)[O-])cc2)c1	MC4R antagonist 29 | cAMP nonselect inactive | MC4R antag conf inactive
CCNC(=O)C1(C)CCCN(C(=O)c2ccnc(Cl)c2)C1 (stereo not given)	none
COc1cc(-c2cc(C(=O)Nc3ccc(C)c(S(=O)(=O)N4CCOCC4)c3)c3ccccc3n2)cc(OC)c1OC	MC4R antagonist 32 | cAMP nonselect inactive | MC4R antag conf inactive
COc1ccc(/C=C/C(=O)NC(=S)N2CCN(C)CC2)cc1	none
CCOc1ccc(C2CC=C(C(C)=O)CN2S(=O)(=O)c2ccc(C)cc2)cc1 (stereo not given)	none (no result: MC4R ag barr, MC4R antagonist)
C=CCOC(=O)C1=C(C)NC(=O)NC1c1cc(Cl)cc(Cl)c1OC (stereo not given)	none
CCOc1ccccc1-c1cncc(NC)n1	none
CCCCN(C)C(=O)c1cc2cc3ccc(OC)cc3nc2o1	none
CCc1nc2c(OCc3ccc(Cl)cc3)cccn2c1N(C=O)Cc1ccc(OC)cc1	none
COc1cc(NC(=O)c2cccc3c(-c4cnn(C)c4)coc23)cc(OC)c1OC	MC4R antagonist 46 | cAMP nonselect inactive | MC4R antag conf inactive
COc1cccc(C(=O)c2c[nH]c(C(=O)NCc3cccnc3)c2)c1	MC4R antagonist 30 | cAMP nonselect inactive | MC4R antag conf inactive
COc1cc(OC)cc(C(=O)NC(c2ccccc2)c2ccccc2)c1	none
COc1cc(Cl)ccc1OC1(C)CCN(Cc2ccc3ccccc3c2)C1 (stereo not given)	none
CCOc1ccc2nc(NC(=O)CSc3nc(-c4ccccc4)c(C#N)c(=O)[nH]3)sc2c1	MC4R antagonist 31 | cAMP nonselect inactive | MC4R antag conf inactive
O=C(CSc1nccc(=O)[nH]1)NN(c1ccccc1)c1ccccc1	MC4R antagonist 29 | cAMP nonselect inactive | MC4R antag conf inactive
CCOC(=O)c1sc(NC(=O)CCc2ccc(OC)cc2)nc1C	MC4R antagonist 50 | cAMP nonselect inactive | MC4R antag conf inactive
O=C(NCCCCCCNC(=O)N1CCCCCC1)N1CCCCCC1	MC4R antagonist 29.7 | cAMP nonselect inactive | MC4R antag conf inactive
CC(C)(C)NC(=O)C1c2ccccc2OCC(=O)N1CC(F)(F)F (stereo not given)	none (no result: MC4R ag barr, MC4R antagonist)
COC(=O)c1sc(-c2ccc(Cl)cc2)cc1NC(=O)/C=C/C(=O)O	MC4R antagonist 47.3 | cAMP nonselect 13.1 | MC4R antag conf inactive
CCn1nc(C)c(C2C(C#N)=C(N)Oc3n[nH]c(C)c32)c1C (stereo not given)	MC4R antagonist 31 | cAMP nonselect inactive | MC4R antag conf inactive
OCCNc1nc2nonc2nc1NCCO	none
CC1(C(=O)O)CCCN(C(=O)c2ccc(OC(F)F)cc2)C1 (stereo not given)	none
CC(CC(=O)Nc1ccc2c(c1)c(=O)n(C)n2Cc1ccc(F)cc1)c1ccccc1 (stereo not given)	none
COC(=O)C(Cc1ccccc1)NC(=O)CCNC(=O)c1ccc(Br)cc1 (stereo not given)	MC4R antagonist 28.6 | cAMP nonselect inactive | MC4R antag conf inactive
CC(=O)c1cccc(S(=O)(=O)NCCC(=O)NC2CCCCCC2)c1	none
Cc1ccc(N(C)S(=O)(=O)c2cccc(C(=O)N3CCN(Cc4ccccc4)CC3)c2)cc1	none
CSCCC(NC(=O)c1ccc([N+](=O)[O-])cc1Cl)C(=O)OCC(=O)NC1CCCC(C)C1C (stereo not given)	MC4R antagonist 33 | cAMP nonselect 17 | MC4R antag conf 40
CN(C)c1cccc(NC(=O)C2Cc3c(-c4ccc(Cl)cc4)ccnc3O2)c1 (stereo not given)	none
COc1ccc(OCC(=O)NCc2nc(-c3ccccc3)no2)cc1	none
O=C(c1ccc([N+](=O)[O-])cc1)N(Cc1ccc(Cl)cc1)N1C(=O)CCCC1=O	MC4R antagonist 32 | cAMP nonselect 17 | MC4R antag conf 32
COc1ccc(S(=O)(=O)N(C)CC(=O)N2CCN(C)CC2)cc1Cl	none
CCOC(=O)/C=C/C(=O)Nc1cccc([N+](=O)[O-])c1	MC4R antagonist 34.2 | cAMP nonselect 25.8 | MC4R antag conf 60.1
Cc1ccc(NC(=O)c2sc(Cl)nc2-c2ccccc2)cc1C	MC4R antagonist 43 | cAMP nonselect 16 | MC4R antag conf 46
O=C(Nc1cc(F)cc(F)c1)c1sc(Cl)nc1-c1ccccc1	MC4R antagonist 31 | cAMP nonselect inactive | MC4R antag conf inactive
Cc1ccccc1NC(=O)CN1C(=O)NC2(CCc3ccccc32)C1=O (stereo not given)	none
Cc1ccc(C(=O)CN2C(=O)c3ccccc3S2(=O)=O)cc1	none
O=C(Cc1ccc(Cl)cc1)N1CCN(C(=O)c2ccco2)CC1	none
